Data on 10 compounds can be found in ChEMBL document CHEMBL1126207, “Base-catalyzed isomerization of retinoic acid. Synthesis and differentiation-inducing activities of 14-alkylated all-trans-, 13-cis-, and 20,14-retro-retinoic acids” (1992).

pEC50: −log10 of the molar value. The source made the active and inactive calls. No cut-off for these calls is given here. Where only a bound is given, the exact number is not on record here.

In the first test the test system is HL-60. Kind of test: Concentration required for 50% inhibition of differentiation-inducing activity against human promyelocytic leukemia cell line HL-60; IA is inactive. The class given is functional, cell-based.
Conditions: not given
The procedure, abridged:
(§1)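 HL-60 cells kept in suspension in RPMI1640 with 5% FCS plus penicillin G/streptomycin, 37 °C, 5% CO2. Seeded near 8 × 10^4 cells/mL, compound added from 0.2 mM ethanol stock (final ethanol below 0.5%), 4-day incubation. Differentiation by NBT reduction (20 min, 37 °C, 0.2% NBT with TPA), formazan-positive cells counted on ≥200 cells; ED50 taken from NBT data; retinoic acid run concurrently.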
`CC1=C(/C=C/C(C)=C/C=C/C(C)=C(/C(=O)O)C(C)C)C(C)(C)CCC1`: the ED50 result was “inactive”.

For `CC1=C(/C=C/C(C)=C/C=C/C(C)=C(\C(=O)O)C(C)C)C(C)(C)CCC1`, the ED50 entry was “inactive”.

A further test relates to HL-60. Briefly: Concentration required for 50% inhibition of differentiation-inducing activity against human promyelocytic leukemia cell line HL-60. The class given is functional. Particulars: read-out: ED50 (the source's name). The procedure, abridged:
as §1
For the compound `C=C(/C=C/C=C(C)/C=C/C1=C(C)CCCC1(C)C)CC(=O)O`, the pEC50 is 7.28.

For the compound `C=C(/C=C/C=C(C)/C=C/C1=C(C)CCCC1(C)C)C(C)C(=O)O` (stereo not given), the pEC50 was 7.26.

As for `CC1=C(/C=C/C(C)=C/C=C/C(C)=C(\C)C(=O)O)C(C)(C)CCC1`, the pEC50 is 7.89.

With `C=C(/C=C/C=C(C)/C=C/C1=C(C)CCCC1(C)C)C(C)(C)C(=O)O`, the pEC50 is less than 6.00.

As for `CC\C(C(=O)O)=C(C)/C=C/C=C(C)/C=C/C1=C(C)CCCC1(C)C`, the pEC50 is 6.17.

For `CC1=C(/C=C/C(C)=C/C=C/C(C)=C/C(=O)O)C(C)(C)CCC1` [TRETINOIN], the pEC50 is 8.62.

For `CC1=C(/C=C/C(C)=C/C=C/C(C)=C(/C)C(=O)O)C(C)(C)CCC1`, the pEC50 was 7.20.

For the compound `CC1=C(/C=C/C(C)=C/C=C/C(C)=C\C(=O)O)C(C)(C)CCC1` [ISOTRETINOIN], the pEC50 was 8.23.
